Source: ChEMBL document CHEMBL1122774, “Tri- and tetrapeptide analogues of kinins as potential renal vasodilators” (J Med Chem, 1984)
Several values for one entry are separate records, joined by “and”; a condition that tells them apart may be missing. Identical values can stand only once. Square brackets hold non-standard residues; d marks the D form. Peptide text beside a SMILES is read from it. * marks the point of attachment. ξ: configuration not given here. Butanoyl(4-(4-HOPh)) = O=C(CCCc1ccc(O)cc1)*; ξαMeF = CC(N)(Cc1ccccc1)C(=O)O

Experiments:
Canis familiaris [1] = assay: In vivo percent change in renal blood flow at 30 ug/Kg/min.; format: functional, Canis lupus familiaris, Kidney
Outline: (§1)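 Primary screen in anesthetized dogs (7-17 kg). Drug infused separately at 3, 30 and 300 µg/(kg min), each infusion lasting 5 min, at about 15-min intervals. Read-outs are renal blood flow, mean arterial blood pressure, heart rate, and RVR (MABP / mean RBF), as percent change. Significance thresholds are defined per number of dogs; n = 1-3 dogs.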

Canis familiaris [2] = assay: Renal vasodilator activity in anesthetized dogs and percent change in renal vascular resistance (RVR) was determined at 30 ug/Kg/min; format: functional, Canis lupus familiaris; outline: as §1
[3] = Ratio of ED20 of MABP (mean arterial blood pressure) to the ED15 of RVR (renal vascular resistance); format: functional
Outline: (§2)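 Anesthetized dogs in the secondary cumulative-infusion protocol, each dose level 5 min. Selectivity ratio is the dose giving a 20% change in mean arterial blood pressure divided by the cumulative dose lowering renal vascular resistance 15% (RVR ED15).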

Canis familiaris [4] = assay: In vivo percent change in canine heart rate at 3 ug/Kg/min.; format: functional, Canis lupus familiaris; outline: as §1
Canis familiaris [5] = assay: Renal vasodilator activity in anesthetized dogs was determined as percent change in heart rate (HR) at 30 ug/Kg/min; format: functional, Canis lupus familiaris; outline: as §1
Canis familiaris [6] = assay: Compound was evaluated for renal vasodilator activity and represented as ED15 (intravenous administration); format: functional; details: Canis lupus familiaris
Outline: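 Secondary protocol in anesthetized dogs with iv infusion at progressively increasing rates, each level infused 5 min. Potency is the cumulative dose (µg/kg) that lowered renal vascular resistance (MABP / mean RBF) by 15%. Minimum change needed for significance (p = 0.95) is 16% for RVR.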

Canis familiaris [7] = assay: In vivo percent change in canine mean arterial blood pressure (MABP) at 3 ug/Kg/min.; format: functional, Canis lupus familiaris; outline: as §1
Canis familiaris [8] = assay: In vivo percent change in canine mean arterial blood pressure (MABP) at 300 ug/Kg/min.; format: functional, Canis lupus familiaris; outline: as §1
[9] = Average max percent decrease in RVR (renal vascular resistance) was determined
Outline: (§3)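 Secondary protocol in anesthetized dogs. Drug given as iv infusion at progressively increasing rates, each dose level for 5 min. The maximum effect is taken as the largest percent decrease in renal vascular resistance (RVR) reached with the compound. RVR is calculated as mean arterial blood pressure / mean renal blood flow.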

Canis familiaris [10] = assay: In vivo percent change in canine renal blood flow (RBF) at 300 ug/Kg/min.; format: functional, Canis lupus familiaris, Kidney; outline: as §1
Canis familiaris [11] = assay: In vivo percent change in canine mean arterial blood pressure (MABP) at 30 ug/Kg/min.; format: functional, Canis lupus familiaris; outline: as §1
Canis familiaris [12] = assay: In vivo percent change in canine renal vascular resistance (RVR) at 300 ug/Kg/min.; format: functional, Canis lupus familiaris; outline: as §1
Canis familiaris [13] = assay: In vivo percent change in canine renal blood flow (RBF) at 3 ug/Kg/min.; format: functional, Canis lupus familiaris, Kidney; outline: as §1
Canis familiaris [14] = assay: In vivo percent change in canine renal vascular resistance (RVR) at 3 ug/Kg/min.; format: functional, Canis lupus familiaris; outline: as §1
[15] = Ratio of ED30 of iliac vascular resistant (IVR) to the ED15 of RVR (renal vascular resistance); format: functional
Outline: (§4)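 Anesthetized dogs in the secondary cumulative-infusion protocol, each dose level 5 min. Selectivity ratio is the dose giving a 30% change in iliac vascular resistance divided by the RVR ED15, the cumulative dose decreasing renal vascular resistance by 15%.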

Canis familiaris [16] = assay: In vivo percent change in canine heart rate at 300 ug/Kg/min.; format: functional, Canis lupus familiaris; outline: as §1
Canis familiaris [17] = assay: In vivo percent change in canine heart rate at 30 ug/Kg/min.; format: functional, Canis lupus familiaris; outline: as §1
Canis familiaris [18] = assay: Renal vasodilator activity in anesthetized dogs and percent change in renal vascular resistance (RVR) was determined at 300 ug/Kg/min; format: functional, Canis lupus familiaris; outline: as §1
[19] = Ratio of ED20 of MABP (mean arterial blood pressure) to the ED15 of RVR ( renal vascular resistance).; format: functional; outline: as §2
[20] = Average max percent decrease in RVR (renal vascular resistance) was determined.; outline: as §3
Canis familiaris [21] = assay: Renal vasodilator activity in anesthetized dogs and percent change in heart rate (HR) was determined at 300 ug/Kg/min; format: functional, Canis lupus familiaris; outline: as §1
[22] = Ratio of ED30 of iliac vascular resistant (IVR) to the ED15 of RVR(renal vascular resistance); format: functional; outline: as §4

Compound: CC(Cc1ccccc1)(NC(=O)[C@@H]1CCCN1C(=O)CCCc1ccc(O)cc1)C(=O)NCC(=O)N1CCC[C@H]1C(=O)O (some centres undefined) ({Butanoyl(4-(4-HOPh))}-P[ξαMeF]GP-OH)
- Change (Canis familiaris [1]): 16%
- Change (Canis familiaris [2]): -21%
- Ratio [3]: >1226
- Change (Canis familiaris [4]): 6%
- Change (Canis familiaris [5]): 10%
- ED15 (Canis familiaris [6]): 4.9 µg/kg
- Change (Canis familiaris [7]): -5%
- Change (Canis familiaris [8]): -6%
- Decrease [9]: 20%
- Change (Canis familiaris [10]): 14%
- Change (Canis familiaris [11]): -9%
- Change (Canis familiaris [12]): -17%
- Change (Canis familiaris [13]): 17%
- Change (Canis familiaris [14]): -18%
- Ratio [15]: > 1230
- Change (Canis familiaris [16]): 6%

Compound: CC(Cc1ccccc1)(NC(=O)[C@@H]1CCCN1C(=O)CCCc1ccccc1)C(=O)N1CCC[C@H]1C(=O)O (some centres undefined)
- Change (Canis familiaris [17]): 0%
- Change (Canis familiaris [1]): 2%
- Change (Canis familiaris [18]): -3%
- Change (Canis familiaris [2]): -2%
- Change (Canis familiaris [4]): 0%
- Change (Canis familiaris [7]): 0.5%
- Change (Canis familiaris [8]): 1%
- Change (Canis familiaris [10]): 4%
- Change (Canis familiaris [11]): 0%
- Change (Canis familiaris [13]): 3%
- Change (Canis familiaris [14]): -8%
- Change (Canis familiaris [16]): -2%

Compound: CC(Cc1ccccc1)(NC(=O)[C@@H]1CCCN1C(=O)CCCc1ccc(O)cc1)C(=O)NCCCN.Cl (some centres undefined)
- Change (Canis familiaris [17]): 1.3%
- Change (Canis familiaris [1]): 4.3%
- Change (Canis familiaris [18]): -11.3%
- Change (Canis familiaris [2]): -4.7%
- Change (Canis familiaris [4]): 0.7%
- Change (Canis familiaris [7]): -0.7%
- Change (Canis familiaris [8]): -1.4%
- Change (Canis familiaris [10]): 11.7%
- Change (Canis familiaris [11]): 3%
- Change (Canis familiaris [13]): 3.3%
- Change (Canis familiaris [14]): 4%
- Change (Canis familiaris [16]): 8%

Compound: COc1ccc(CC(C)(NC(=O)[C@@H]2CCCN2C(=O)CCCc2ccc(O)cc2)C(=O)N[C@@H](CCCN=C(N)N)C(=O)O)cc1OC (some centres undefined)
- Change (Canis familiaris [17]): 6.3%
- Change (Canis familiaris [1]): 18%
- Ratio [19]: >12
- Decrease [20]: 31%
- Change (Canis familiaris [2]): -21.3%
- Change (Canis familiaris [4]): 1.7%
- ED15 (Canis familiaris [6]): 506 µg/kg
- Change (Canis familiaris [7]): -2.7%
- Change (Canis familiaris [8]): -32%
- Change (Canis familiaris [10]): 29.5%
- Change (Canis familiaris [11]): -7.7%
- Change (Canis familiaris [12]): -44.5%
- Change (Canis familiaris [21]): 16%
- Change (Canis familiaris [13]): 4.3%
- Change (Canis familiaris [14]): -6.7%
- Ratio [15]: > 12

Compound: H-RPPGFSPFR-OH [BRADYKININ]
- Ratio [19]: 7 and 8
- Ratio [22]: 25
- ED15 (Canis familiaris [6]): 2.8 µg/kg
